Only some compounds are listed: those with a hit (about 1.5% of all), similar ones and a draw of the others.
CSN inh: blocks human CSN-mediated cullin deneddylation. Purified CSN, SCF-Nedd8-OG deneddylation, fluorescence polarization. AID 651999. Q92905. inhibition, % at 12.5 µM. 360,000 tested, 0.38% active;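 active = pattern-corrected inhibition above about 35%, with an unprinted fluorescence ratio check between 0.5 and 1.5, limit read from the data, passing the limit was not always enough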;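 also: 0% = enzyme with substrate and 100% = substrate without enzyme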
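Assay system: Purified human Csn5 enzyme expressed in HEK293T cells | Amount: Enzyme 0.24 nM | Measured by: Fluorescence polarization readout | Medium: Tris/NaCl/DTT buffer, pH 7.5 | Compound dosing: One concentration, 12.5 µM, 0.25% DMSO | Times: 90 min incubation of compound, enzyme and substrate at room temperature | Control set: no-enzyme wells high, enzyme-with-substrate wells low | Read-out: % inhibition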
TPT1 inh: C. albicans TPT1 enzyme inhibition. recombinant caTPT1, FP RNA substrate dephosphorylation. inhibition, % at 5 µM. 300,000 tested, 0.81% active;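 active = inhibition above the mean of all tested compounds plus 3 SD, set per screening campaign, cut at about 24% in these data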;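 also: plate controls were DMSO alone for no effect and ferristatin control at 100 nM for full effect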
HNF4A DNA FP: change in binding of human HNF4 alpha to DNA; 360,000 tested, 0.3% active; HNF4a-FITC DNA binding, fluorescence polarization, 1 h; P41235; AID 1224865; activity change, % at 10 µM; in the data active = activity change above about 30%, passing the limit was not always enough
Rpn11 block: Rpn11 (human) deubiquitinase inhibition. O00487. AID 588493. human 26S proteasome, Ub4-pepOG fluorescence polarization; 20S core pre-blocked with epoxomicin. inhibition, % at 20 µM. 360,000 tested, 0.59% active;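 active = inhibition at 20 µM, scaled to each plate's controls, above about 33%, limit read from the data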
Target sequence (O00487 whole entry, looked up): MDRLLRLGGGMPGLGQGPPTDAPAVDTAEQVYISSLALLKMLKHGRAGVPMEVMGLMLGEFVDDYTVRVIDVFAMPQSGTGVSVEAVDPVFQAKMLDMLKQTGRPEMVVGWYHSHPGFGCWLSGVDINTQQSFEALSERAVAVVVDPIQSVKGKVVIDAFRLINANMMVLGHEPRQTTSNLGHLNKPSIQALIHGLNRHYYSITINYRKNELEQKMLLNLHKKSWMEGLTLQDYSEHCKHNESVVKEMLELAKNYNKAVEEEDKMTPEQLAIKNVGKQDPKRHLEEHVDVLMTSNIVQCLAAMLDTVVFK
caTPT1 confirm: TPT1 (C. albicans) inhibition, confirmation; shares compounds with TPT1 inh; recombinant caTPT1, fluorescence polarization, RNase T1 coupled; AID 2149; 2,400 tested, 74% active; inhibition, % at 5 µM;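 active = inhibition above the primary screen limit, the mean inhibition of all tested compounds plus 3 SD, cut at about 25% in these data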
RNase T1 inh: RNase T1 inhibition in TPT1 counter-screen. shares compounds with TPT1 inh. RNase T1 cleavage, fluorescence polarization, 1536-well. inhibition, % at 5 µM. 2,400 tested, 83% active. AID 2153;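 active = inhibition above the solvent-only control well mean plus 3 SD, limit set per screening run, cut at about 23% in these data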;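 also: plate controls were DMSO wells with enzyme for no effect and wells without RNase T1 for full effect; inhibitors block cleavage so intact labeled substrate keeps polarization high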
Target sequence (P00651 whole entry, looked up): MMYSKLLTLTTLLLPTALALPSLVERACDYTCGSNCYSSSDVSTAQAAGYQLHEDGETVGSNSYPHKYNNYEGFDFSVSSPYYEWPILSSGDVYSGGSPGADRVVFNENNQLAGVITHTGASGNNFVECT
Rpn11 inh conf: confirmation of human proteasome Rpn11 inhibitors | shares compounds with Rpn11 block | purified human 26S proteasome, Ub4-pepOG fluorescence polarization; proteasome pretreated with epoxomicin | inhibition, % at 20 µM | 1,900 tested, 29% active | AID 602318
MMP-2 inh: MMP-2 (human) inhibition counter-screen | shares compounds with Rpn11 block | recombinant MMP-2, FRET peptide cleavage fluorescence | inhibition, % at 20 µM | 1,900 tested, 4% active;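 also: human MMP-2 activated beforehand with APMA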
Thrombin inh: blocks bovine thrombin, flagging nonselective RPN11 hits; shares compounds with Rpn11 block; bovine thrombin cleavage of Ub4-pepOG, fluorescence polarization; inhibition, % at 20 µM; 1,900 tested, 13% active;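 active = mean inhibition at least 40% at 20 µM, or signal 3 deviations below plate average, so some actives read negative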;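 also: plate controls were thrombin with DMSO for no effect and buffer wells lacking thrombin for full effect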
An asterisk follows results filed as active; . = no result shown. Rule as the data show it, unless noted: active = inhibition above about 40%; inactive = the rest.

SMILES	CSN inh	TPT1 inh	HNF4A DNA FP	Rpn11 block	caTPT1 confirm	RNase T1 inh	Rpn11 inh conf	MMP-2 inh	Thrombin inh
CC(=O)c1cccc(NC(=O)COC(=O)CCC(=O)c2cccs2)c1	1.2	.	-4.3	0.5	.	.	.	.	.
CC1=C(C(=O)c2ccccc2)C(c2ccc(N3CCOCC3)cc2)NC(=O)N1 (centres undefined)	23.6	28.1*	16.9	74.5*	39.0*	51.3*	50.6*	-17.7	41.0*
O=[N+]([O-])c1ccc(/C=N/Nc2ccnc3cc(Cl)ccc23)o1	10.2	68.1*	13.7	49.6*	62.5*	77.9*	39.0	-15.0	15.6
COc1ccc(NC(=O)CN(C)C(=O)CCCNC(=O)c2ccc(Cl)cc2)cc1	1.6	1.0	4.4	-2.9	.	.	.	.	.
CN(C)/N=C/C=C1\CCC/C(=C/c2cccs2)C1=O	15.2	49.2*	34.1	94.9*	55.8*	66.5*	32.9	-23.1	16.7
N#Cc1c(SCc2ccccc2)sc(C(=O)c2ccccc2)c1N	0.1	-2.1	5.4	5.2	.	.	.	.	.
CCN1C(=O)/C(=C2/Sc3ccccc3N2CC)S/C1=N\c1ncn[nH]1	135.9	36.4*	22.1	72.4*	57.2*	69.3*	161.6*	-69.6	103.6*
CSc1ncccc1C(=O)Nc1cccc(S(=O)(=O)N(C)c2ccccc2)c1	1.4	.	0.6	-1.3	.	.	.	.	.
O=C(O)CN1C(=O)/C(=C\c2ccccc2OCc2ccccc2)SC1=S	5.8	.	-1.6	-8.7	.	.	.	.	.
COc1cc(/C=C2\SC(=S)N(NS(=O)(=O)c3ccc(C)cc3)C2=O)cc(OC)c1OC	1.4	2.3	-1.7	0.4	.	.	.	.	.
O=C(NN1C(=O)/C(=C/C=C/c2ccco2)SC1=S)c1ccccc1O	74.2	70.9*	-21.8	176.7*	49.5*	49.5*	100.3*	58.1*	60.2*
COc1cccc(-n2c(SCC(N)=O)nc3ccccc3c2=O)c1	19.9	40.4*	30.0	65.9*	60.2*	74.6*	56.2*	-4.1	19.2
CCOC(=O)c1c(NC(=O)CN(C)C2CCN(C)CC2)sc(C(=O)Nc2ccccc2)c1C	-4.0	0.8	4.7	9.6	.	.	.	.	.
COc1cccc(C(=O)OCC(=O)NC23CC4CC(CC(C4)C2)C3)c1	-0.1	.	-0.2	2.8	.	.	.	.	.
O=c1c2oc3nc4c(cc3c2ncn1CCCc1ccccc1)CCCC4	-1.0	-0.4	-0.7	-0.8	.	.	.	.	.
N=C1/C(=C\c2ccc(SCc3ccccc3)o2)C(=O)N=C2SC(CC(=O)N3CCOCC3)=NN12	13.2	26.6*	11.8	41.2*	27.6*	39.4*	7.6	-4.0	-4.4
CN1CCc2nc(NC(=O)c3cccc(S(=O)(=O)N4CCc5ccccc54)c3)sc2C1	41.1*	49.5*	49.8*	74.8*	21.4	29.1*	4.5	10.8	-3.2
COc1ccc(N(CC(=O)NC2CCS(=O)(=O)C2)S(=O)(=O)c2cc(C)ccc2C)cc1 (centres undefined)	-0.8	.	-4.7	-6.6	.	.	.	.	.
CN(C)c1ccc(/C=C(/NC(=O)c2ccccc2)C(=O)N2CCCC2)cc1	37.9*	60.3*	5.1	63.5*	35.3*	44.3*	0.0	29.1	-3.6
COc1ccc(S(=O)(=O)N2CC(O)CC2C(=O)OCc2nc3sc(C)c(C)c3c(=O)[nH]2)cc1 (centres undefined)	24.8	32.7*	24.7	46.6*	47.3*	64.9*	22.4	-16.9	10.5
CCC1(C2=CCCCC2)C(=O)NC(=S)N=C1N (centres undefined)	6.7	.	2.6	-0.5	.	.	.	.	.
CCn1c(SCC(=O)c2c[nH]c3ccccc23)nnc1-c1cccs1	15.5	25.2*	19.2	45.8*	24.9*	35.1*	78.5*	-31.7	44.1*
COc1ccc(/C=C2\Oc3cc(OCC(=O)N4CCC[C@H]4CO)ccc3C2=O)c(OC)c1	12.0	64.9*	19.1	75.2*	85.5*	93.2*	72.7*	-52.5	62.4*
COc1ccc(N=Nc2nc(-c3ccccc3)c(-c3ccccc3)[nH]2)cc1	9.7	31.4*	19.9	39.4*	43.4*	56.5*	8.4	13.1	-6.5
CCOc1ccc2nc(SCC(=O)NCc3ccc(S(N)(=O)=O)cc3)[nH]c2c1	0.8	-1.1	-0.6	-3.1	.	.	.	.	.
SMILES	CSN inh	TPT1 inh	HNF4A DNA FP	Rpn11 block	caTPT1 confirm	RNase T1 inh	Rpn11 inh conf	MMP-2 inh	Thrombin inh
Cc1cc(N/N=C/c2ccc([N+](=O)[O-])o2)nc2ccccc12	29.5	49.5*	21.1	51.1*	50.1*	63.7*	25.4	-11.7	9.6
CC1=Nc2ccccc2/C1=C\c1nc(-c2ccccc2)oc1O	15.7	79.9*	28.2	43.6*	99.1*	107.9*	43.1*	-4.8	21.8
CC(C)C[C@H]1CNC(=S)N1C[C@H]1CCCN1C[C@H](CC(C)C)N1C[C@H](CC(C)C)N(CCc2ccccc2)C1=S	3.7	.	1.3	1.0	.	.	.	.	.
CCc1cc2c(SCc3nc4sc(C(C)=O)c(C)c4c(=O)[nH]3)ncnc2s1	17.1	37.1*	34.6	64.7*	33.5*	49.5*	76.8*	54.7*	46.0*
N#Cc1ccccc1Cn1cc(/C=N/Nc2ccc([N+](=O)[O-])cn2)c2ccccc21	11.1	36.6*	25.1	60.1*	81.8*	89.5*	33.6	-14.8	2.3
Cc1ccc(N=C2NC(=O)/C(=C/c3cccs3)S2)cc1C	32.6	30.4*	34.1	98.9*	46.1*	59.2*	63.6*	3.5	-0.3
CCN(c1ccccc1)S(=O)(=O)c1ccc(C(=O)Nc2ccc(C)cn2)cc1	-0.6	-3.3	3.4	13.0	.	.	.	.	.
Cc1ccc(-c2ccc(/C=C3\SC(N4CCOCC4)=NC3=O)o2)cc1	12.2	47.5*	50.5*	59.9*	52.2*	62.5*	47.9*	4.0	33.6
O=C(O)CSc1ncnc2scc(-c3ccc(Br)cc3)c12	3.1	34.6*	2.2	51.0*	46.3*	54.6*	36.7	-0.7	25.4
O=C(CSc1nc2ccccc2s1)c1cc2ccccc2o1	-1.6	55.6*	3.0	55.8*	15.7	25.1*	29.2	19.8	14.8
O=C(NNC(=O)NC1CCCCC1)NC1CCCCC1	-2.2	-1.9	-1.0	-5.5	.	.	.	.	.
COc1cc(/C=C(\C#N)c2nc(-c3cc4ccccc4oc3=O)cs2)ccc1O	28.3	37.8*	41.0	72.3*	52.5*	57.6*	18.9	35.6	-39.6
Cc1cc(/C=C2\SC(=S)NC2=O)c(C)[nH]1	92.7	130.7*	56.9*	83.9*	96.7*	108.5*	44.6*	17.4	38.2
COc1ccc(N2C(=O)/C(=C\c3ccco3)N=C2SCC(=O)NC(C)C)cc1Cl	-0.3	11.1	4.3	10.4	.	.	.	.	.
Cc1ccc(N=Cc2cccc(O)c2O)c(C)c1	9.0	1.9	-1.0	-1.2	.	.	.	.	.

Bioassay records from PubChem BioAssay.
